From article PMC7113734 (Antiviral Research, 2016)
Where two headings read alike, the source gives them in different places.

How the values were obtained:
[1] = tested on: drug-resistant HIV-1 strains; experiment: Antiviral activity against drug-resistant HIV-1 strains in MT-4; type: cell-based; details: MT-4
MT-4 cells = experiment: Toxicity to MT-4 cells; type: cell-based; details: all assays
[2] = tested on: drug resistant clinical HIV isolates; experiment: Antiviral activity against drug-resistant HIV-1 in PBMCs; type: cell-based; details: Human immunodeficiency virus 1, PBMC
[3] = tested on: HIV attachment to HeLa-CD4-LTR-β-gal cells; experiment: Attachment inhibition assay; type: cell-based, HIV-1; details: Human immunodeficiency virus 1, read-out: Attachment inhibition EC50 ± SD
[4] = tested on: HL2/3 cells expressing HIV-1 gp120 and gp41 fusing with HeLa-CD4-LTR-β-gal cells; experiment: Fusion inhibition assay; type: cell-based; details: Human immunodeficiency virus 1, HL2/3, read-out: Fusion inhibition EC50 ± SD
In short: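 HeLa-CD4-LTR-β-Gal cells incubated with test compound for 1 h at 37°C/5% CO2, then co-cultured 48 h with HL2/3 cells. Cells lysed and β-galactosidase expression measured by chemiluminescent Gal-Screen.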

wild type HIV-1 RT = wild type HIV-1 RT (Human immunodeficiency virus type 1 group M subtype B, UniProt P04585); experiment: Biochemical RT inhibition assay
HIV-1 integrase = HIV-1 integrase (Human immunodeficiency virus type 1 group M subtype B, UniProt P04585); experiment: HIV-1 integrase inhibition assay; type: biochemical
HIV-1 protease = HIV-1 protease (Human immunodeficiency virus type 1 group M subtype B, UniProt P04585); experiment: HIV-1 protease inhibition assay; type: biochemical
HIVIIIB = experiment: Cell-to-cell virus transmission assay in CEM-SS cells; type: cell-based, HIV-1
HIV strain 92US727 = experiment: Cell-to-cell virus transmission assay in fresh human PBMCs; type: cell-based, HIV-1
In short: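 HIV-infected fresh human PBMCs treated 3 days with six concentrations of test compound. Passaged every 3 days for three passages at fixed compound concentration; 80% of culture volume replaced with fresh compound-containing medium and uninfected cells. Cell-free supernatants collected on sub-culture days for RT activity and extracellular p24 antigen. TCID50 per passage by endpoint dilution.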

[5] = tested on: IIIB strain of HIV-1 in CEM-SS cells; experiment: Combination drug interaction evaluation; type: cell-based
In short: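 CEM-SS cells infected with HIV-1 IIIB; inhibition of cytopathic effect measured for the test compound in two-drug combinations with known anti-HIV agents. Efficacy and toxicity analysed by Prichard–Shipman MacSynergy II. Expected additive inhibition computed from each agent's single-agent dose–response; inhibition above expected at each concentration calculated at 95%, 99% and 99.9% confidence. −99 to −51 μM2% scored antagonistic; <−100 highly antagonistic.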

HIV-1IIIB [6] = experiment: Drug-resistant virus selection by serial dose escalation; type: cell-based; details: fourteen passages, CEM-SS cells
HIV-1IIIB [7] = experiment: Antiviral activity with added serum proteins in CEM-SS cells; type: cell-based
[8] = tested on: clinical HIV-1 subtype B virus 92US723; experiment: Antiviral activity with added serum proteins in fresh human PBMCs; type: cell-based; details: 50% human serum, AAGP or HSA vs medium only
cytochrome P450 enzymes = experiment: Inhibition of cytochrome P450 enzymes; type: in vitro ADME
hERG = hERG (Homo sapiens, UniProt Q12809); experiment: Standard hERG test for cardiotoxicity
Pharmacokinetics in rats = type: in vivo; details: male, Sprague-Dawley, rat, plasma, po, 1000 mg/kg
In short: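 Male Sprague-Dawley rats, n = 3 per route. Prodrug given as IV bolus (50 mg/kg, 12.5 mg/mL in 5% DMSO/50% PEG300 in saline) or PO (1000 mg/kg, […] in 2% CMC suspension). Blood sampled over 24 h into sodium fluoride plus citric acid, kept on wet ice <10 min, then centrifuged at 4 °C. Plasma stored at −80 °C; prodrug and active metabolite quantified by UPLC-MS/MS (prodrug LLOQ 0.10 ng/mL).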

rift valley fever virus = experiment: microbe, parasite or virus in culture; type: cell-based
SARS corona virus = experiment: organism not typed; type: cell-based
tacaribe virus = experiment: microbe, parasite or virus in culture; type: cell-based; details: Mammarenavirus tacaribeense
in vitro = details: human, CC50 (cytotoxic concentration), fresh human PBMCs

hERG, sequence (Q12809 whole entry): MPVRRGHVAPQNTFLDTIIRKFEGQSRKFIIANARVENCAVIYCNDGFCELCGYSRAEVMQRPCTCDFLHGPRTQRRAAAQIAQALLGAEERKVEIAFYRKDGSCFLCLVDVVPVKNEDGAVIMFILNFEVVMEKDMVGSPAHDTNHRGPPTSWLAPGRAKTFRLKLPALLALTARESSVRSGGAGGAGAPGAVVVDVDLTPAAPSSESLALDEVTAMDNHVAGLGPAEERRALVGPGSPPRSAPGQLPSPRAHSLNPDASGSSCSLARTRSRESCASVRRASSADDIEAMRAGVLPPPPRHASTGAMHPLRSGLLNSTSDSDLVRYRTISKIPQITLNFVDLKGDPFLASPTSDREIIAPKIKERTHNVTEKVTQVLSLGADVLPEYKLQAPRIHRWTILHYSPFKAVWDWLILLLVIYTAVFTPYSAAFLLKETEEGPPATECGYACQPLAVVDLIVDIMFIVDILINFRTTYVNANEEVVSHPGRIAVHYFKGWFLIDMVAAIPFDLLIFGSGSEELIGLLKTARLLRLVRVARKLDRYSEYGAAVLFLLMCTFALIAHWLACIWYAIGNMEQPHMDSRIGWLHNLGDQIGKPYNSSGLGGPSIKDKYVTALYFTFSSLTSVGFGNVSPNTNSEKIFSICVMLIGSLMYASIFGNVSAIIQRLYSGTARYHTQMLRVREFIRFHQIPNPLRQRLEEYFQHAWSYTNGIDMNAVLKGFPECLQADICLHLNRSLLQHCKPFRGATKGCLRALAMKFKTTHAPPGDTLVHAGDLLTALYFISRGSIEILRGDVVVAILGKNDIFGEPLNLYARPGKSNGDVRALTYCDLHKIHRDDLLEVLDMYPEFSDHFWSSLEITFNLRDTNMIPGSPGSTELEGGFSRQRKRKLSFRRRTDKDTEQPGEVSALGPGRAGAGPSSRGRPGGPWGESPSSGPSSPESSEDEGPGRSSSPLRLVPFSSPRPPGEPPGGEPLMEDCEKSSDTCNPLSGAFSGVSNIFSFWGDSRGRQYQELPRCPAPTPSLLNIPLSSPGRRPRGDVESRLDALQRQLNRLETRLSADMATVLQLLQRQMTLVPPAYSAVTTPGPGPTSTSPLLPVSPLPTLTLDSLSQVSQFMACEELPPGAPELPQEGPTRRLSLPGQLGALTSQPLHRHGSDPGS

SMILES: NC(=O)CCNC(=O)c1ccccc1S [MDH-1-38, N-(3-amino-3-oxopropyl)-2-mercaptobenzamide]
- EC50 ([1]; Human immunodeficiency virus 1, read-out: Mean EC50 ± SD, AZT- and NNRTI-resistant, RT 4xAZT/L100I): 3.59 ± 1.25 µM
- EC50 ([1]; Human immunodeficiency virus 1, read-out: Mean EC50 ± SD, AZT- and NNRTI-resistant, RT 4xAZT/Y181C): 4.87 ± 0.22 µM
- EC50 ([1]; Human immunodeficiency virus 1, read-out: Mean EC50 ± SD, AZT-resistant, RT 4xAZT (D67N/K70R/T215Y/K219Q)): 3.31 ± 2.2 µM
- EC50 ([1]; Human immunodeficiency virus 1, read-out: Mean EC50 ± SD, Atazanavir-resistant, PR I50L): 0.82 ± 0.37 µM
- EC50 ([1]; Human immunodeficiency virus 1, read-out: Mean EC50 ± SD, Didanosine-resistant, RT L74V): 3.93 ± 2.33 µM
- EC50 ([1]; Human immunodeficiency virus 1, read-out: Mean EC50 ± SD, Enfuviritide-resistant, Env V38A/N126K): 7.09 ± 0.03 µM
- EC50 ([1]; Human immunodeficiency virus 1, read-out: Mean EC50 ± SD, Indinavir-, Ritonavir-resistant, PR I84V): 2.54 ± 0.93 µM
- EC50 ([1]; Human immunodeficiency virus 1, read-out: Mean EC50 ± SD, Indinavir-, Ritonavir-resistant, PR V82A): 10.3 ± 5.34 µM
- EC50 ([1]; Human immunodeficiency virus 1, read-out: Mean EC50 ± SD, Indinavir-, Ritonavir-resistant, PR V82F/I84V): 4.1 ± 0.47 µM
- EC50 ([1]; Human immunodeficiency virus 1, read-out: Mean EC50 ± SD, Lamivudine-resistant, RT M184V): 2.7 ± 1.52 µM
- EC50 ([1]; Human immunodeficiency virus 1, read-out: Mean EC50 ± SD, NNRTI-resistant, RT K103N/Y181C): 8.03 ± 1.45 µM
- EC50 ([1]; Human immunodeficiency virus 1, read-out: Mean EC50 ± SD, NNRTI-resistant, RT K103N): 3.97 ± 1.31 µM
- EC50 ([1]; Human immunodeficiency virus 1, read-out: Mean EC50 ± SD, NNRTI-resistant, RT L100I): 1.22 ± 0.01 µM
- EC50 ([1]; Human immunodeficiency virus 1, read-out: Mean EC50 ± SD, NNRTI-resistant, RT V106A): 2.74 ± 2.17 µM
- EC50 ([1]; Human immunodeficiency virus 1, read-out: Mean EC50 ± SD, NNRTI-resistant, RT V108I): 3.84 ± 1.6 µM
- EC50 ([1]; Human immunodeficiency virus 1, read-out: Mean EC50 ± SD, NNRTI-resistant, RT V179D): 3.57 ± 1.81 µM
- EC50 ([1]; Human immunodeficiency virus 1, read-out: Mean EC50 ± SD, NNRTI-resistant, RT Y181C): 3.99 ± 1.59 µM
- EC50 ([1]; Human immunodeficiency virus 1, read-out: Mean EC50 ± SD, NNRTI-resistant, RT Y188C): 3.37 ± 2.15 µM
- EC50 ([1]; Human immunodeficiency virus 1, read-out: Mean EC50 ± SD, Raltegravir-resistant, IN Q148H/G140S): 3.39 ± 2.15 µM
- EC50 ([1]; Human immunodeficiency virus 1, read-out: Mean EC50 ± SD, Saquinavir-resistant, PR G48V/L90M): 1 ± 0.34 µM
- EC50 ([1]; Human immunodeficiency virus 1, read-out: Mean EC50 ± SD, Tenofovir-resistant, RT K65R): 4.29 ± 0.64 µM
- non-toxic up to high test concentration (MT-4 cells): > 100 µM
- EC50 ([2]; read-out: PBMC/HIV-1 EC50 ± SD, Multi-drug resistant AD. MDR): 10.6 ± 6.95 µM
- EC50 ([2]; read-out: PBMC/HIV-1 EC50 ± SD, Multi-drug resistant MDR769): 3.5 ± 1.45 µM
- EC50 ([2]; read-out: PBMC/HIV-1 EC50 ± SD, NNRTI-resistant A17R): 11.4 ± 8.47 µM
- EC50 ([2]; read-out: PBMC/HIV-1 EC50 ± SD, NNRTI-resistant N119): 2.58 ± 2.52 µM
- EC50 ([2]; read-out: PBMC/HIV-1 EC50 ± SD, PI-resistant 144-44): 9.78 ± 8.23 µM
- EC50 ([2]; read-out: PBMC/HIV-1 EC50 ± SD, PI-resistant 1002-60): 2.04 ± 1.03 µM
- EC50 ([2]; read-out: PBMC/HIV-1 EC50 ± SD, PI-resistant 1022-48): 0.98 ± 0.64 µM
- EC50 ([2]; read-out: PBMC/HIV-1 EC50 ± SD, PI-resistant 1026-60): 2.67 ± 0.4 µM
- EC50 ([2]; read-out: PBMC/HIV-1 EC50 ± SD, PI-resistant 1064-52): 3.06 ± 0.28 µM
- EC50 ([2]; read-out: PBMC/HIV-1 EC50 ± SD, Wild Type 92US727): 3.32 ± 1.95 µM
- EC50 [3]: 44.4 ± 7.21 µM
- EC50 [4]: 83.3 ± 26.4 µM
- EC50 (wild type HIV-1 RT): > 100 µM
- EC50 (HIV-1 integrase): > 100 µM
- EC50 (HIV-1 protease): > 100 µM
- RT (HIVIIIB; Passage 1, 2 μM): 22 cpm
- TCID50/mL (HIVIIIB; Passage 1, 2 μM): 0 TCID50/mL
- p24 (HIVIIIB; Passage 1, 2 μM): 619 pg/mL
- RT (HIVIIIB; Passage 2, 2 μM): 185 cpm
- TCID50/mL (HIVIIIB; Passage 2, 2 μM): 2.46 × 10^5 TCID50/mL
- p24 (HIVIIIB; Passage 2, 2 μM): 28,255 pg/mL
- RT (HIVIIIB; Passage 3, 2 μM): 2820 cpm
- TCID50/mL (HIVIIIB; Passage 3, 2 μM): 2.41 × 10^4 TCID50/mL
- p24 (HIVIIIB; Passage 3, 2 μM): 394,996 pg/mL
- RT (HIV strain 92US727; Passage 1, 3.25 μM): 216 cpm
- TCID50/mL (HIV strain 92US727; Passage 1, 3.25 μM): 3.75 × 10^2 TCID50/mL
- p24 (HIV strain 92US727; Passage 1, 3.25 μM): 816 pg/mL
- RT (HIV strain 92US727; Passage 2, 3.25 μM): 730 cpm
- TCID50/mL (HIV strain 92US727; Passage 2, 3.25 μM): 4.90 × 10^3 TCID50/mL
- p24 (HIV strain 92US727; Passage 2, 3.25 μM): 2642 pg/mL
- RT (HIV strain 92US727; Passage 3, 3.25 μM): 11,080 cpm
- TCID50/mL (HIV strain 92US727; Passage 3, 3.25 μM): 2.17 × 10^4 TCID50/mL
- p24 (HIV strain 92US727; Passage 3, 3.25 μM): 55,429 pg/mL
- mean synergy volume ([5]; in combination with amprenavir): 101 ± 61 μM^2%
- mean synergy volume ([5]; in combination with dolutegravir): 95.7 ± 44.3 μM^2%
- mean synergy volume ([5]; in combination with enfuviritide): 80.8 ± 32.9 μM^2%
- mean synergy volume ([5]; in combination with lopinavir): 108 ± 64.5 μM^2%
- mean synergy volume ([5]; in combination with nelfinavir): 498 ± 288 μM^2%
- mean synergy volume ([5]; in combination with ritonavir): 282 ± 111 μM^2%
- selection of resistant virus (HIV-1IIIB [6]): did not result in resistance
- fold decrease in potency (HIV-1IIIB [7]; in the presence of 50% human AB serum): ~4.5 fold
- fold decrease in potency (HIV-1IIIB [7]; in the presence of HSA (10 mg/mL)): 4.5 fold
- change in antiviral activity with serum protein additives [8]: no significant change in antiviral activity
- inhibition of cytochrome P450 enzymes (cytochrome P450 enzymes): neither NS1040 nor MDH-1-38 had significant inhibitory activity
- hERG test for cardiotoxicity (hERG): negative
- bioavailability (Pharmacokinetics in rats): 64%
- EC50 (rift valley fever virus): ~20 µM
- EC50 (SARS corona virus): ~20 µM
- EC50 (tacaribe virus): ~20 µM
- CC50 (in vitro): > 231 µM
